pIC50: −log10 of the molar value.
Legend:
[1] = molecular target: Serine/threonine-protein kinase ULK3 (Homo sapiens, UniProt Q6PHR2); assay: Inhibition of ULK3 in human HeLa cells lysate pre incubated for 15 mins followed by ATP acyl phosphate probe addition and measured after 10 mins by LC-MS/MS analysis; type: subcellular
[2] = molecular target: Casein kinase I isoform alpha (Homo sapiens, UniProt P48729); assay: Inhibition of CK1alpha in human HeLa cells lysate at 10 uM pre incubated for 15 mins followed by ATP acyl phosphate probe addition and measured after 10 mins by LC-MS/MS analysis relative to control; type: subcellular; settings: time 25.0 min
[3] = molecular target: T1, Mitogen-activated protein kinase 4 (Homo sapiens, UniProt P31152); assay: Inhibition of ERK4 in human HeLa cells lysate at 50 uM pre incubated for 15 mins followed by ATP acyl phosphate probe addition and measured after 10 mins by LC-MS/MS analysis relative to control; type: subcellular; settings: time 25.0 min
[4] = Toxicity in C57Bl/6 mouse assessed as effect on glucose level at 50 mg/kg, ip for 14 days (reference value: 181 mg/dl); type: organism-based; settings: in vivo, 336 h, time 14 day
[5] = molecular target: Tyrosine-protein kinase Lyn (Homo sapiens, UniProt P07948); assay: Inhibition of LYN in human HeLa cells lysate pre incubated for 15 mins followed by ATP acyl phosphate probe addition and measured after 10 mins by LC-MS/MS analysis; type: subcellular
[6] = molecular target: Cyclin-dependent kinase 11B (Homo sapiens, UniProt P21127); assay: Inhibition of PITSLRE in human HeLa cells lysate at 50 uM pre incubated for 15 mins followed by ATP acyl phosphate probe addition and measured after 10 mins by LC-MS/MS analysis relative to control; type: subcellular; settings: time 25.0 min
[7] = molecular target: Cyclin-dependent kinase 7 (Homo sapiens, UniProt P50613); assay: Inhibition of CDK7 in human HeLa cells lysate pre incubated for 15 mins followed by ATP acyl phosphate probe addition and measured after 10 mins by LC-MS/MS analysis; type: subcellular
In short: (§1)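 KiNativ profiling in HeLa lysate (5 mg/mL total protein). Lysate incubated 15 min with inhibitor at 50, 10, 2, 0.8 or 0 μM. ATP or ADP acylphosphate probe then added (5 μM final) and reacted 10 min. Reaction stopped with urea and analysed by targeted MS, using up to four fragment ions per kinase peptide-probe conjugate. % inhibition taken against untreated lysate. Run in duplicate.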

[8] = molecular target: T2, Serine/threonine-protein kinase Nek9 (Homo sapiens) (UniProt Q8TD19); assay: Inhibition of NEK9 in human HeLa cells lysate at 10 uM pre incubated for 15 mins followed by ATP acyl phosphate probe addition and measured after 10 mins by LC-MS/MS analysis relative to control; type: subcellular; settings: time 25.0 min
T2 sequence (whole entry): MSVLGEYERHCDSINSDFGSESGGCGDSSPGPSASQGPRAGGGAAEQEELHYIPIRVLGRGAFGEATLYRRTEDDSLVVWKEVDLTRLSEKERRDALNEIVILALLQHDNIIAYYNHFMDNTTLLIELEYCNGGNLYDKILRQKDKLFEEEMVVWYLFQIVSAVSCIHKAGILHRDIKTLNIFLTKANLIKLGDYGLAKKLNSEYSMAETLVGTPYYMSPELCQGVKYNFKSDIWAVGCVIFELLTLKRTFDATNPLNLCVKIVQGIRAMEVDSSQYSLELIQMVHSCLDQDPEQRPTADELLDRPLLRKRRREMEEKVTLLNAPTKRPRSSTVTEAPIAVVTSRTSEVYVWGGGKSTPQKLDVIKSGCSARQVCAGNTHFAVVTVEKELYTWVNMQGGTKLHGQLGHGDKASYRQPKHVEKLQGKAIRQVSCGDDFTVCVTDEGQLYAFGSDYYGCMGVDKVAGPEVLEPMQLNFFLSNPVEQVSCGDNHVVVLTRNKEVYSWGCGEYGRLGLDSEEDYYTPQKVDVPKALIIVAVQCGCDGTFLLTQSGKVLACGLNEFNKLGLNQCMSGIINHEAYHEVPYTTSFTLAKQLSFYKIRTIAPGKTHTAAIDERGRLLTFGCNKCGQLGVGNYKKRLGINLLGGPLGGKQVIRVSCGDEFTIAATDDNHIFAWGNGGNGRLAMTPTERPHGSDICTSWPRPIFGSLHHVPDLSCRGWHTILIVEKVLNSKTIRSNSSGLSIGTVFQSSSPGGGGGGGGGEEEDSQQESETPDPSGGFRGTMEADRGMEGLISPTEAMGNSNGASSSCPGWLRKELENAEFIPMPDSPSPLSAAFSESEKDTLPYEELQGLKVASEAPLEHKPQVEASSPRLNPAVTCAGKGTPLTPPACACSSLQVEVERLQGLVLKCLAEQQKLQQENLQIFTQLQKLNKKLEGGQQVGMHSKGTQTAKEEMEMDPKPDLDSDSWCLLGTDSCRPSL

[9] = Inhibition of CDK5/PRKX/PRKY in human HeLa cells lysate at 10 uM pre incubated for 15 mins followed by ADP acyl phosphate probe addition and measured after 10 mins by LC-MS/MS analysis relative to control; settings: 25 min, condition cancer; in short: as §1
[10] = molecular target: Cyclin-dependent kinase 2 (Homo sapiens, UniProt P24941); assay: Inhibition of CDK2 K2 site in human HeLa cells lysate pre incubated for 15 mins followed by ATP acyl phosphate probe addition and measured after 10 mins by LC-MS/MS analysis; type: subcellular; in short: as §1
[11] = molecular target: Serine/threonine-protein kinase Nek8 (Homo sapiens, UniProt Q86SG6); assay: Inhibition of NEK8 in human HeLa cells lysate pre incubated for 15 mins followed by ADP acyl phosphate probe addition and measured after 10 mins by LC-MS/MS analysis; type: subcellular
[12] = Inhibition of PCTAIRE2/3 in human HeLa cells lysate at 50 uM pre incubated for 15 mins followed by ADP acyl phosphate probe addition and measured after 10 mins by LC-MS/MS analysis relative to control; settings: 25 min, condition cancer
[13] = molecular target: Mitogen-activated protein kinase kinase kinase 11 (Homo sapiens, UniProt Q16584); assay: Inhibition of MLK3 in human HeLa cells lysate at 2 uM pre incubated for 15 mins followed by ATP acyl phosphate probe addition and measured after 10 mins by LC-MS/MS analysis relative to control; type: subcellular; settings: time 25.0 min
[14] = Inhibition of MAP3K2/MAP3K3 in human HeLa cells lysate pre incubated for 15 mins followed by ADP acyl phosphate probe addition and measured after 10 mins by LC-MS/MS analysis; type: subcellular
[15] = Volume of distribution at steady state in Sprague-Dawley rat at 1 mg/kg, iv measured up to 8 hrs by LC-MS/MS analysis; type: ADME, organism-based; settings: in vivo, read-out: Vdss
[16] = molecular target: T1, Mitogen-activated protein kinase 4; assay: Inhibition of ERK4 in human HeLa cells lysate pre incubated for 15 mins followed by ATP acyl phosphate probe addition and measured after 10 mins by LC-MS/MS analysis; type: subcellular
[17] = molecular target: Dual specificity mitogen-activated protein kinase kinase 1 (Homo sapiens, UniProt Q02750); assay: Inhibition of MAP2K1 in human HeLa cells lysate at 50 uM pre incubated for 15 mins followed by ATP acyl phosphate probe addition and measured after 10 mins by LC-MS/MS analysis relative to control; type: subcellular; settings: time 25.0 min
[18] = molecular target: T2, Serine/threonine-protein kinase Nek9 (Homo sapiens); assay: Inhibition of NEK9 in human HeLa cells lysate at 50 uM pre incubated for 15 mins followed by ADP acyl phosphate probe addition and measured after 10 mins by LC-MS/MS analysis relative to control; type: subcellular; settings: time 25.0 min
[19] = Toxicity in C57Bl/6 mouse assessed as effect on locomotor activity at 50 mg/kg, ip for 14 days; type: organism-based; settings: in vivo, 336 h, time 14 day

T1 sequence (P31152 whole entry): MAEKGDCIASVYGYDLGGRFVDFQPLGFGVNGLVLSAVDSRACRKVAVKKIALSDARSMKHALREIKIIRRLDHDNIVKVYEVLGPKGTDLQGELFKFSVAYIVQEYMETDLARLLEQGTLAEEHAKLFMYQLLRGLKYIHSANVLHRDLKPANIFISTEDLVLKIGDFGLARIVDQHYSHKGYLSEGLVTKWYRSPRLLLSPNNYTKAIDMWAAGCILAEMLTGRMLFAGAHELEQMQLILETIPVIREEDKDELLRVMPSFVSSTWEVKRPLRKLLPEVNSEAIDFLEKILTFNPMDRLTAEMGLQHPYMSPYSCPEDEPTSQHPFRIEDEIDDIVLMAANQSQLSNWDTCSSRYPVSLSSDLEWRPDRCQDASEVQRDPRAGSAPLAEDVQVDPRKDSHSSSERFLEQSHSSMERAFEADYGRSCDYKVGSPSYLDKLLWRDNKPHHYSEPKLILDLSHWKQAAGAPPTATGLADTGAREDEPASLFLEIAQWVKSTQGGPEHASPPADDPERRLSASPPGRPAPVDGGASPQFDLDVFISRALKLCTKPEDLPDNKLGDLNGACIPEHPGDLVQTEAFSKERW
Tyrosine-protein kinase Lyn, sequence (P07948 whole entry): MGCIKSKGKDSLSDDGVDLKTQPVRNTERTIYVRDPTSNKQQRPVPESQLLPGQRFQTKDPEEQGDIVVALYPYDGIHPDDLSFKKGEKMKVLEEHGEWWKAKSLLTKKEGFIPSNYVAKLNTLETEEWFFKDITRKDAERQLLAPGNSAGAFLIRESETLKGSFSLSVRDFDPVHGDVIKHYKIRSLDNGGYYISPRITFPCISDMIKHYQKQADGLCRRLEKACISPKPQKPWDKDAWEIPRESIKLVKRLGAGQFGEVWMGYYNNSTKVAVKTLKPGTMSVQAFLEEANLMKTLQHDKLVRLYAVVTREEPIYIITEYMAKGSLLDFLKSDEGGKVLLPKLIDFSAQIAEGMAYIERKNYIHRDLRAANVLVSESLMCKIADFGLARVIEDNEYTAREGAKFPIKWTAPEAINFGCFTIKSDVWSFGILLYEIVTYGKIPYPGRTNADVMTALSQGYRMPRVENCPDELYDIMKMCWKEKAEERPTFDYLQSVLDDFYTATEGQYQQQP
Mitogen-activated protein kinase kinase kinase 11, sequence (Q16584 whole entry, looked up): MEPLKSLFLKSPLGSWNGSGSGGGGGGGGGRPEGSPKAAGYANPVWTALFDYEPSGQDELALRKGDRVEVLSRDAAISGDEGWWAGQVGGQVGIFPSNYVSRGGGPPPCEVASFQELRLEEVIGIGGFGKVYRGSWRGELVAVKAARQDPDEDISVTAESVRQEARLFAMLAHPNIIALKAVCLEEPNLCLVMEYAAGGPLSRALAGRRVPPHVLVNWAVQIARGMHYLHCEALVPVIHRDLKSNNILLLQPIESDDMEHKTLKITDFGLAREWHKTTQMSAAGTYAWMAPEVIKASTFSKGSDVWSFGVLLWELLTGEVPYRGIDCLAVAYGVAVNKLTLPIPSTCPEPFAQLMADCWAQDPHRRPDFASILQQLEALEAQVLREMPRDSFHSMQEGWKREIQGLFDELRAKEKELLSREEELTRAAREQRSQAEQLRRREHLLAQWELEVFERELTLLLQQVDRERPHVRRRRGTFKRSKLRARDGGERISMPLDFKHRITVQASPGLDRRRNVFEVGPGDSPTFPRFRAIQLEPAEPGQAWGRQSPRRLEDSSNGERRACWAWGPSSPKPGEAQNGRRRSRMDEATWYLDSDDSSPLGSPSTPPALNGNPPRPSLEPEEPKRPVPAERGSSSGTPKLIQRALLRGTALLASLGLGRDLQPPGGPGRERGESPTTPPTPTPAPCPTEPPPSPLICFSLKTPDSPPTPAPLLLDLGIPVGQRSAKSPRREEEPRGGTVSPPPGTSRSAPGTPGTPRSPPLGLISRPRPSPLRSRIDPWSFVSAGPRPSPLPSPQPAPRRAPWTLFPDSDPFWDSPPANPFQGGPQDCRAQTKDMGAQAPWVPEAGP
Serine/threonine-protein kinase ULK3, sequence (Q6PHR2 whole entry, canonical isoform): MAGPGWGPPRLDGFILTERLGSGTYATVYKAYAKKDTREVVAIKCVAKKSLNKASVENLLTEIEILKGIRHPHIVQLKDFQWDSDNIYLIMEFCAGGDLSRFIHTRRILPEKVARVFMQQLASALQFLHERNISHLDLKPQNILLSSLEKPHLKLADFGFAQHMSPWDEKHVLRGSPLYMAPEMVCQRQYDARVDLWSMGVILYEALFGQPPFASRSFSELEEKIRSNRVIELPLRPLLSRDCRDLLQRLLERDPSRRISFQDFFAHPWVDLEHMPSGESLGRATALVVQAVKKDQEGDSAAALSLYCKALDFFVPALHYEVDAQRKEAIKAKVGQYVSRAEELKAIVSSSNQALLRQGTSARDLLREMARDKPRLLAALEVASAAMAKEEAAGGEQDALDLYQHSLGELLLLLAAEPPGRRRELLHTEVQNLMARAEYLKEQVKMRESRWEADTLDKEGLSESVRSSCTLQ
Cyclin-dependent kinase 7, sequence (P50613 whole entry, the tested form may be a part): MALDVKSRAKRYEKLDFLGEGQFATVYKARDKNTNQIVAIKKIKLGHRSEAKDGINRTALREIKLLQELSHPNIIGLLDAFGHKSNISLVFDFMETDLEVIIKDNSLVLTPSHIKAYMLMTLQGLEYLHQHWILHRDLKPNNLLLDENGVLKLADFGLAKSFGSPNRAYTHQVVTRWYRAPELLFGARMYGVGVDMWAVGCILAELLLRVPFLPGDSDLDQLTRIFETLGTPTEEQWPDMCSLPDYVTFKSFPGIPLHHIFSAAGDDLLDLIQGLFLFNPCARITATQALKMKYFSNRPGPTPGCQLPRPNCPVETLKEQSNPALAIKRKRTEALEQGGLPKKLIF
Dual specificity mitogen-activated protein kinase kinase 1, sequence (Q02750 whole entry): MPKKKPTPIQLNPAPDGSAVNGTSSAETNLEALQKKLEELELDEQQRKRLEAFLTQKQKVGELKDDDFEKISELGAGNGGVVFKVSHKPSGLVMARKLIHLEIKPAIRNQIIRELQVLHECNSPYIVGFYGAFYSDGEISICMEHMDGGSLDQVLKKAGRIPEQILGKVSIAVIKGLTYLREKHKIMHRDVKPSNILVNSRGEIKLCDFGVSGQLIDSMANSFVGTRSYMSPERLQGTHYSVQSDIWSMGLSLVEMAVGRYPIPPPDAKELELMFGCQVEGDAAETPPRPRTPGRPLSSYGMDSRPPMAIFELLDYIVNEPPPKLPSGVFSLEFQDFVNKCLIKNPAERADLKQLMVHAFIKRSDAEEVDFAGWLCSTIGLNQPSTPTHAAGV
Casein kinase I isoform alpha, sequence (P48729 2-337 limits assumed): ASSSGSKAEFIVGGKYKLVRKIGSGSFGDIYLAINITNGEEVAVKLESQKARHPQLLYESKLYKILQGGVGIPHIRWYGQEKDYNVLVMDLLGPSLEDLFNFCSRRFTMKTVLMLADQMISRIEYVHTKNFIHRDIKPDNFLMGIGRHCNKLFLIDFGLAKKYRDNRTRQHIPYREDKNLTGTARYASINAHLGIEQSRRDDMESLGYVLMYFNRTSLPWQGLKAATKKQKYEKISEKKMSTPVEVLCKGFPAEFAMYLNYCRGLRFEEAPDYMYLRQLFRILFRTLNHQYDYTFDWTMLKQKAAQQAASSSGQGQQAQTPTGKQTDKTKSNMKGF
Serine/threonine-protein kinase Nek8, sequence (Q86SG6 whole entry): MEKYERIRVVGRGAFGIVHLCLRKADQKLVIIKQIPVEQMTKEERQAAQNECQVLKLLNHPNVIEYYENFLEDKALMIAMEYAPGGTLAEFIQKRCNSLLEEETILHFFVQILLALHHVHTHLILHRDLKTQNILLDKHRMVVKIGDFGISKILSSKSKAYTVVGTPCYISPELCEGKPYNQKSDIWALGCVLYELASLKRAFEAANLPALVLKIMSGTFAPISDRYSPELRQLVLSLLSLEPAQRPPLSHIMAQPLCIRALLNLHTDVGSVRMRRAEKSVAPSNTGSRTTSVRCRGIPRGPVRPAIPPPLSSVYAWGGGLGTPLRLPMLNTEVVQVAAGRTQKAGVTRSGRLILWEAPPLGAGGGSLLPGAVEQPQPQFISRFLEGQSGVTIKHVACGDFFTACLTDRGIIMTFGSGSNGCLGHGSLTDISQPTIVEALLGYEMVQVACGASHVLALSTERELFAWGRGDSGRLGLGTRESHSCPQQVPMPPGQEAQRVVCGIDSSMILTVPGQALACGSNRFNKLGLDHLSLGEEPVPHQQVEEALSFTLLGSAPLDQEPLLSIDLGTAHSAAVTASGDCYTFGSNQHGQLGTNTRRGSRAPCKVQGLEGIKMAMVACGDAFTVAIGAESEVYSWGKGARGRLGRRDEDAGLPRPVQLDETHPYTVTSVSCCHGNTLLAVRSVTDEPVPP
Cyclin-dependent kinase 11B, sequence (P21127 whole entry): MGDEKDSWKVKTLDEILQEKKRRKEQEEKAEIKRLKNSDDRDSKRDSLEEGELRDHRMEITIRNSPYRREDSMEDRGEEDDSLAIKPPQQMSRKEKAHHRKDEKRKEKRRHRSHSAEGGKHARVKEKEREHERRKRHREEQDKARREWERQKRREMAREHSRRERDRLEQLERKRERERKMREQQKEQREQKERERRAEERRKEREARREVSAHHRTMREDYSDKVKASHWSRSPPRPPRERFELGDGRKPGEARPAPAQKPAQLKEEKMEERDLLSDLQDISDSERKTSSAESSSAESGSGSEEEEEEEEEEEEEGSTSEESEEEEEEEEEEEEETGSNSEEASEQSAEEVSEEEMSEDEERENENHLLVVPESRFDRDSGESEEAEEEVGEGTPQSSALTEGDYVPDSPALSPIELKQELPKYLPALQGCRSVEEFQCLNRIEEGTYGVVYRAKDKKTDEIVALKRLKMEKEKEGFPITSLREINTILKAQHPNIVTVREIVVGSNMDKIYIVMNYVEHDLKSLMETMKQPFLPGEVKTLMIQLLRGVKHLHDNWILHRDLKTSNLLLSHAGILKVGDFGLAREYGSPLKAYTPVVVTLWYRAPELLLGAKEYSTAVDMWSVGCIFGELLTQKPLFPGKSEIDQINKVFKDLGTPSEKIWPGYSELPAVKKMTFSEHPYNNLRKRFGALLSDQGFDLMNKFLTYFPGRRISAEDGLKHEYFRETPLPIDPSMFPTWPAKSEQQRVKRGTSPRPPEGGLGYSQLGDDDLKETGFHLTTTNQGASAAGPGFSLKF

For `CCOc1cc(N2CCC(O)CC2)ccc1Nc1ncc2c(n1)N(C)c1ccccc1C(=O)N2C`, the pIC50 [1] was < 4.30, the inhibition [2] was -7.9% and the inhibition [3] was 28.7%. For the same compound, the Activity [4] was 126 mg/dL, the pIC50 [5] was < 4.30 and the inhibition [6] was -8.6%. For the same compound, the pIC50 [7] was < 4.30, the inhibition [8] was -7.3% and the inhibition at 10 µM [9] was -0.1%. For the same compound, the pIC50 [10] was < 4.30, the pIC50 [11] was < 4.30 and the inhibition at 50 µM [12] was -8.7%. The inhibition [13] was 5.3%, the pIC50 [14] was < 4.30 and the Vd [15] was 3.4 L/kg. For the same compound, the pIC50 [16] was < 4.30, the inhibition [17] was -7.3% and the inhibition [18] was 4.5%. The Activity [19] was “Non-Toxic”.

— ChEMBL document CHEMBL5661979, “Pharmacological inhibition of BMK1 suppresses tumor growth through promyelocytic leukemia protein” (Cancer Cell, 2010)
